MrgX1 antag = antagonists of human MrgX1 receptor. AID 588676. actives 1.3% (n = 310,000). Q96LB2. B-score at 10 µM. MRGX1-HEK293 calcium flux, Fluo-4, BAM8-22 antagonism; active compounds read low;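 active = calcium-response B-score plate-corrected more than 3 library SD below zero, starting fluorescence within 5 deviations, no agonist response on first addition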;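 also: peak minus trough fluorescence over baseline after final BAM8-22 challenge near maximal dose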
Target sequence (Q96LB2 whole entry, looked up): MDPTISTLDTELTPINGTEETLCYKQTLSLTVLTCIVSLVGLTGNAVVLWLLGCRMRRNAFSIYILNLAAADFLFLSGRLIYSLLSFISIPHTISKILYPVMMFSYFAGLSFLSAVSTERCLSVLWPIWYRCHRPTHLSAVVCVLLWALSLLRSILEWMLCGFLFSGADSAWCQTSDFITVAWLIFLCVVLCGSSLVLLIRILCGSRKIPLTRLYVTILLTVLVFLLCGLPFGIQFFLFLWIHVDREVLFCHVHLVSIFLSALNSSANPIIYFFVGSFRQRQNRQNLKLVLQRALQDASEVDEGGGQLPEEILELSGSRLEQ
MrgX1 PAM = human MrgX1 positive allosteric modulation, primary screen; MrgX1-HEK293, Fluo-4 calcium flux, FDSS; active compounds read high; B-score at 10 µM; actives 0.63% (n = 310,000); AID 588675;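 active = plate-corrected calcium response at least 3 library SD above typical, normal starting fluorescence, not activating the receptor alone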;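 also: compound read alongside a low EC10 to EC30 dose of BAM8-22 agonist; peak minus trough fluorescence over baseline measured at the second addition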
RGS4 pot = RGS4 potentiation or activation; HEK293 M3R/inducible RGS4, carbachol calcium flux Fluo4; active compounds read low; B-score at 10 µM; actives 0.92% (n = 310,000); AID 463111;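 active = B-score of the integrated calcium signal more than 4 SD below the library mean, with starting fluorescence not abnormally high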;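 also: negative B-score means reduced calcium response which marks RGS4 activation or potentiation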
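Detection: kinetic calcium fluorescence imaging with Fluo4-AM dye, 2 µM / Material: HEK293 cells with stable M3R and inducible RGS4 / Schedule: recording 10 s baseline at 1 Hz, 100 s post-agonist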
MrgX1 ag = activates human MrgX1 receptor signaling. Q96LB2. B-score at 10 µM. actives 0.44% (n = 310,000). AID 588627. MrgX1-HEK293 cells, Fluo-4 calcium fluorescence, agonist mode; active compounds read high;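 active = calcium response B-score plate-corrected fluorescence ratio at least 3 library SD, with starting fluorescence B-score inside 5 SD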
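Test system: HEK293 cells stably expressing human MrgX1 receptor; Input: fifteen thousand cells per well; Dosing: compound delivered in addition one of three; Schedule: overnight seeding, then 1 h dark dye loading; Technique: Fluo-4 NW calcium fluorescence; Measure: B-scored fluorescence response ratio; Controls: positive and negative controls per plate.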
RGS4 inh = human RGS4 inhibition; P49798; actives 0.45% (n = 310,000); HEK293 M3R/RGS4 inducible, Fluo-4 calcium flux; active compounds read high; triggered by carbachol at its EC20; B-score at 10 µM;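 active = B-score, a plate-corrected calcium signal, over three deviations above library mean, with baseline fluorescence within five deviations of library mean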;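 also: RGS4 expression induced by doxycycline in cells with stable M3 receptor; B-score is computed from the integrated fluorescence ratio over baseline after carbachol; higher B-score means a larger calcium signal and so more RGS4 inhibition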
Target sequence (P49798 whole entry, looked up): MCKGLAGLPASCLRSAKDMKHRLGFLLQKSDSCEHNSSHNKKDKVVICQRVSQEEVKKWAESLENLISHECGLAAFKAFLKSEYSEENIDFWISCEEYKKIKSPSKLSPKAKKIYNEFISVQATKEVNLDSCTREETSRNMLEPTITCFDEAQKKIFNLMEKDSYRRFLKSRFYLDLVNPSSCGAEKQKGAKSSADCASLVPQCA
RGS4 inh valid = validation of RGS4 inhibitors; shares compounds with RGS4 inh; HEK293 M3R/RGS4, carbachol calcium Fluo-4 fluorescence; carbachol added at its EC20; 0 = buffer wells, 100 = carbachol control; calcium response, % at 10 µM; actives 65% (n = 1,700); AID 492999;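 active = duplicate-averaged calcium response above the buffer-only control mean plus 5 SD of those controls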;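 also: integrated fluorescence ratio F max minus min over baseline F0; higher response in RGS4-induced cells means RGS4 inhibition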
RGS4 uninduced = non-induced cell nonspecific activity of RGS4 inhibitors; shares compounds with RGS4 inh; HEK293 M3R non-induced, carbachol calcium Fluo-4; submaximal (EC20) carbachol stimulus; buffer wells 0%, carbachol control wells 100%; activity (percent), % at 10 µM; actives 20% (n = 1,900); AID 493000; call rule not given here;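 also: RGS4 induction absent so cells express M3R without RGS4; higher means more calcium signal and flags a non-specific hit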
RGS4 inh ctr2 = second RGS4 inhibitor counter-screen in uninduced cells lacking carbachol; shares compounds with RGS4 inh; HEK293 M3R/RGS4 non-induced, Fluo-4 calcium, no carbachol; normalised: buffer wells 0%, carbachol wells 100%; calcium response (agonist-mode artifact), % at 10 µM; actives 22% (n = 1,900); AID 493001;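 active = duplicate-averaged calcium rise in uninduced cells above buffer wells' mean plus 5 SD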
* = called active by the depositor. The list is not random: actives were taken first. Their share in the collection is about 3.5%.

For COc1ccccc1C(=O)NCC(C)(C)CN=C1NS(=O)(=O)c2ccccc21 the results were MrgX1 antag inactive, MrgX1 PAM inactive, RGS4 pot inactive, MrgX1 ag inactive and RGS4 inh inactive.
Nc1nc(Nc2cccc(Cl)c2)nc(NCc2ccco2)c1[N+](=O)[O-] was read as MrgX1 antag inactive, MrgX1 PAM inactive, RGS4 pot inactive, MrgX1 ag inactive, RGS4 inh 17*, RGS4 inh valid 11%*, RGS4 uninduced inactive and RGS4 inh ctr2 inactive.
`CCn1ncc(S(=O)(=O)N2CCN(c3cccc(OC)c3)CC2)c1C` gave MrgX1 antag inactive, MrgX1 PAM inactive, RGS4 pot inactive, MrgX1 ag inactive and RGS4 inh inactive.
Screening CCOc1ccc(CCNC(=O)C2CCCN(c3ncnc4c3nc3n4CCCCC3)C2)cc1 (stereo unspecified) returned MrgX1 antag inactive, MrgX1 PAM inactive, RGS4 pot inactive, MrgX1 ag inactive and RGS4 inh inactive.
`CC(NCC(O)COCCC12CC3CC(CC(C3)C1)C2)c1ccccc1` (stereo unspecified) gave MrgX1 antag inactive, MrgX1 PAM inactive, RGS4 pot inactive, MrgX1 ag inactive, RGS4 inh 4.7*, RGS4 inh valid inactive, RGS4 uninduced inactive and RGS4 inh ctr2 24%*.
Cc1noc(NS(=O)(=O)c2ccc(N/C=C\C(=O)c3ccccc3)cc2)c1C was read as MrgX1 antag inactive, MrgX1 PAM inactive, RGS4 pot inactive, MrgX1 ag inactive, RGS4 inh inactive, RGS4 uninduced inactive and RGS4 inh ctr2 inactive.
COc1cc(C(C)=O)ccc1OCC(O)CN1CCN(c2cc(C)cc(C)c2)CC1 (stereo unspecified) was read as MrgX1 antag inactive, MrgX1 PAM inactive, RGS4 pot inactive, MrgX1 ag inactive and RGS4 inh inactive.
`O=C(NCc1ccc(F)cc1)c1ccc(S(=O)(=O)Nc2cccc(C(F)(F)F)c2)cc1` gave MrgX1 antag inactive, MrgX1 PAM inactive, RGS4 pot inactive, MrgX1 ag inactive, RGS4 inh 5.2*, RGS4 inh valid 16%*, RGS4 uninduced inactive and RGS4 inh ctr2 18%*.
CCOc1cc(/C=C2\C(=O)ON=C2c2ccccc2)ccc1OC was read as MrgX1 antag inactive, MrgX1 PAM inactive, RGS4 pot inactive, MrgX1 ag inactive, RGS4 inh 25*, RGS4 inh valid 32%*, RGS4 uninduced inactive and RGS4 inh ctr2 50%*.
For Oc1ccccc1-c1cc(C(F)(F)C(F)F)[nH]n1 the results were MrgX1 antag inactive, MrgX1 PAM inactive, RGS4 pot inactive, MrgX1 ag inactive and RGS4 inh inactive.
`O=C(N/N=C/c1ccc(-c2ccc([N+](=O)[O-])cc2)o1)[C@H]1C[C@@H]1c1ccccc1` gave MrgX1 antag inactive, MrgX1 PAM inactive, RGS4 pot inactive, MrgX1 ag inactive, RGS4 inh inactive, RGS4 inh valid inactive, RGS4 uninduced inactive and RGS4 inh ctr2 39%*.
`O=C(OCC(=O)N1CCN(c2ccccc2)CC1)c1ccccc1[N+](=O)[O-]` gave MrgX1 antag inactive, MrgX1 PAM inactive, RGS4 pot inactive, MrgX1 ag inactive and RGS4 inh inactive.
For COc1ccc(/C=C2\Oc3cc(OCC(=O)N4CCC[C@H]4C(=O)O)ccc3C2=O)c(OC)c1 the results were MrgX1 antag inactive, MrgX1 PAM inactive, RGS4 pot inactive, MrgX1 ag inactive and RGS4 inh inactive.
Screening COc1cccc(N2[C@@H](CC(C)=O)c3ccc(/C=C/C(C)=O)cc3S2(=O)=O)c1 returned MrgX1 antag inactive, MrgX1 PAM inactive, RGS4 pot inactive, MrgX1 ag inactive, RGS4 inh 8.2*, RGS4 inh valid 32%*, RGS4 uninduced 54%* and RGS4 inh ctr2 inactive.
O=C(Nc1ccccc1N1CCOCC1)c1cccc2c(Br)cccc12 was read as MrgX1 antag inactive, MrgX1 PAM inactive, RGS4 pot inactive, MrgX1 ag inactive and RGS4 inh inactive.
`Cc1ccc(CNC(=O)CNC(=O)[C@@H]2Cc3ccccc3CN2C(=O)OC(C)(C)C)cc1` gave MrgX1 antag inactive, MrgX1 PAM inactive, RGS4 pot inactive, MrgX1 ag inactive and RGS4 inh inactive.
`O=C(/C=C/NNC(=O)c1ccccc1O)c1ccccc1` gave MrgX1 antag inactive, MrgX1 PAM inactive, RGS4 pot inactive, MrgX1 ag inactive and RGS4 inh inactive.
`CCOC(=O)c1ccc(N2C(=O)c3n[nH]c(-c4ccco4)c3C2c2ccc([N+](=O)[O-])cc2)cc1` (stereo unspecified) gave MrgX1 antag inactive, MrgX1 PAM inactive, RGS4 pot inactive, MrgX1 ag inactive, RGS4 inh inactive, RGS4 inh valid inactive, RGS4 uninduced inactive and RGS4 inh ctr2 inactive.
`Brc1ccc(-c2ncc3ccccn23)cc1` gave MrgX1 antag inactive, MrgX1 PAM inactive, RGS4 pot inactive, MrgX1 ag inactive and RGS4 inh inactive.
For COc1ccc(C(=O)COC(=O)C(CCSC)NS(=O)(=O)c2ccc(Cl)cc2)cc1 (stereo unspecified) the results were MrgX1 antag inactive, MrgX1 PAM inactive, RGS4 pot inactive, MrgX1 ag inactive and RGS4 inh inactive.
Cc1ccc(C(C2C(=O)CC(C)(C)CC2=O)C2C(=O)CC(C)(C)CC2=O)s1 was read as MrgX1 antag inactive, MrgX1 PAM inactive, RGS4 pot inactive, MrgX1 ag inactive, RGS4 inh 25*, RGS4 inh valid 17%*, RGS4 uninduced inactive and RGS4 inh ctr2 inactive.
Screening Cc1cc2c3c(c1)C(C)CC(C)(C)N3C(=O)C2=O (stereo unspecified) returned MrgX1 antag inactive, MrgX1 PAM inactive, RGS4 pot inactive, MrgX1 ag inactive and RGS4 inh inactive.
COc1ccc(C(=O)NNC(=O)CSc2nnc(C)n2CC2CCCO2)cc1 (stereo unspecified) was read as MrgX1 antag inactive, MrgX1 PAM inactive, RGS4 pot inactive, MrgX1 ag inactive and RGS4 inh inactive.

Bioassay records deposited in PubChem BioAssay by Johns Hopkins Ion Channel Center.
